ChEMBL document CHEMBL3774362, “Design, synthesis, and evaluation of 2-piperidone derivatives for the inhibition of β-amyloid aggregation and inflammation mediated neurotoxicity” (Bioorg Med Chem, 2016)
One block for each compound: values may come before it. Calls of active or inactive are those of the source. No cut-off for these calls is given here.

Tests used:
[1] = target: Amyloid-beta precursor protein (Homo sapiens) (UniProt P05067); assay: Inhibition of Amyloid beta (1 to 42) (unknown origin) self aggregation at 20 uM for 24 hrs by Thioflavin T-based fluorometric assay
Outline: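 Aβ1–42 was HFIP-pretreated and dissolved in DMSO to a 200 μM stock. It was mixed with compound in PBS pH 7.4, compound final 20 μM. Incubation was 24 h at room temperature with shaking. 5 μM ThT in 50 mM glycine–NaOH pH 8.5 was then added. Fluorescence was read at ex 435 nm / em 490 nm. Mean ± SD of three independent measurements, each in duplicate.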

[2] = target: Amyloid-beta precursor protein (Homo sapiens) (UniProt P05067); assay: Inhibition of Amyloid beta (1 to 42) (unknown origin) self aggregation for 24 hrs by Thioflavin T-based fluorometric assay
[3] = target: Amyloid-beta precursor protein (Homo sapiens) (UniProt P05067); assay: Inhibition of Amyloid beta (1 to 42 residues) (unknown origin) assessed as no fibril formation at 50 uM after 4 days by atomic force microscopic analysis
Outline: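 Aβ1–42 was pretreated with HFIP and taken up in DMSO. It was incubated in PBS pH 7.4 for 4 days at 30 °C, with or without compound. Final concentrations were 25 μM peptide and 50 μM compound. 10 μL aliquots were deposited on mica for 10 min, rinsed with water and dried under nitrogen. Samples were imaged by tapping-mode AFM.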

[4] = tested on: BV-2; assay: Neuroprotective activity in mouse BV2 cells assessed as inhibition of LPS-stimulated TNFalpha production preincubated for 3 hrs followed by LPS treatment for 12 hrs by ELISA; format: functional, cell-based
Outline: (§1)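 BV-2 microglia were seeded 2 × 10^4 cells/well and pretreated 3 h with compound at 0.0016, 0.008, 0.04, 0.2 and 1 μmol/L. They were then stimulated with LPS (1 μg/mL) for 12 h. Clarified supernatants were assayed by ELISA for the named cytokine.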

[5] = Cytotoxicity against mouse BV2 cells assessed as cell viability at 5 uM by MTT assay; format: cell-based; settings: bv-2, 5 µM
Outline: (§2)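 BV-2 murine microglia kept in DMEM-H with 10% FBS at 37 °C, 5% CO2. Cells seeded 1 × 10^4 cells/well and cultured 24 h. Compound then added at 0.008, 0.04, 0.2, 1 and 5 μmol/L, with or without LPS. Viability read by MTT as absorbance at 490 nm.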

[6] = tested on: BV-2; assay: Neuroprotective activity in mouse BV2 cells assessed as inhibition of LPS-stimulated IL6 production preincubated for 3 hrs followed by LPS treatment for 12 hrs by ELISA; format: functional, cell-based; outline: as §1
[7] = tested on: BV-2; assay: Neuroprotective activity in mouse BV2 cells assessed as inhibition of LPS-stimulated IL-1beta production preincubated for 3 hrs followed by LPS treatment for 12 hrs by ELISA; format: functional, cell-based; outline: as §1
[8] = tested on: SH-SY5Y; assay: Neuroprotective activity against LPS-stimulated toxicity in human SH-SY5Y cells using compound-conditioned media from LPS-stimulated BV2 cells by MTT assay; format: functional, cell-based
Outline: (§3)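 BV-2 cells were seeded 2 × 10^4/well and pretreated 3 h with compound at 0.2, 1 and 5 μM. They were then stimulated 12 h with LPS 1 μg/mL, and the supernatant was clarified as conditioned medium. SH-SY5Y cells were seeded 5 × 10^3/well, grown 24 h and serum-starved overnight, then exposed to the conditioned medium. Viability was read by MTT at 490 nm. Mean ± SD of three independent experiments.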

[9] = tested on: SH-SY5Y; assay: Neuroprotective activity against LPS-induced toxicity in human SH-SY5Y cells assessed as cell viability using compound-conditioned media from LPS-stimulated BV2 cells at 5 uM by MTT assay; format: functional; outline: as §3
[10] = tested on: SH-SY5Y; assay: Cytotoxicity against human SH-SY5Y cells at 5 uM by MTT assay; format: cell-based
Outline: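 SH-SY5Y (DMEM/F-12, 10% FBS, 37 °C, 5% CO2) seeded 1 × 10^4 cells/well, grown 24 h, then exposed to compound at 0.04, 0.2, 1 and 5 μmol/L for 24 h. MTT added for a further 4 h; absorbance read at 490 nm. Mean ± SD of three independent experiments.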

[11] = target: Myeloid differentiation primary response protein MyD88 (Homo sapiens) (UniProt Q99836); assay: Inhibition of Flag-tagged MyD88-HA-tagged MyD88 (unknown origin) homodimerization transfected in HEK293 cells after 7 hrs by Co-immunoprecipitation assay; format: cell-based
Outline: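 HEK293 cells were seeded at 9 × 10^5/well and transfected with Flag-MyD88 and HA-MyD88 plasmids. Compound was added 7 h after transfection at 10 and 40 μM. Cells were harvested 24 h post-transfection and lysed in RIPA. Lysates were precleared with protein A/G beads and immunoprecipitated with anti-HA on A/G beads at 4 °C. Captured Flag-MyD88 was detected by western blot.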

[12] = Cytotoxicity against mouse BV2 cells assessed as cell viability at 0.008 to 5 umol/L by MTT assay in presence of LPS; format: cell-based; settings: bv-2; outline: as §2

Amyloid-beta precursor protein (Homo sapiens), sequence (P05067 whole entry, the tested form may be a part): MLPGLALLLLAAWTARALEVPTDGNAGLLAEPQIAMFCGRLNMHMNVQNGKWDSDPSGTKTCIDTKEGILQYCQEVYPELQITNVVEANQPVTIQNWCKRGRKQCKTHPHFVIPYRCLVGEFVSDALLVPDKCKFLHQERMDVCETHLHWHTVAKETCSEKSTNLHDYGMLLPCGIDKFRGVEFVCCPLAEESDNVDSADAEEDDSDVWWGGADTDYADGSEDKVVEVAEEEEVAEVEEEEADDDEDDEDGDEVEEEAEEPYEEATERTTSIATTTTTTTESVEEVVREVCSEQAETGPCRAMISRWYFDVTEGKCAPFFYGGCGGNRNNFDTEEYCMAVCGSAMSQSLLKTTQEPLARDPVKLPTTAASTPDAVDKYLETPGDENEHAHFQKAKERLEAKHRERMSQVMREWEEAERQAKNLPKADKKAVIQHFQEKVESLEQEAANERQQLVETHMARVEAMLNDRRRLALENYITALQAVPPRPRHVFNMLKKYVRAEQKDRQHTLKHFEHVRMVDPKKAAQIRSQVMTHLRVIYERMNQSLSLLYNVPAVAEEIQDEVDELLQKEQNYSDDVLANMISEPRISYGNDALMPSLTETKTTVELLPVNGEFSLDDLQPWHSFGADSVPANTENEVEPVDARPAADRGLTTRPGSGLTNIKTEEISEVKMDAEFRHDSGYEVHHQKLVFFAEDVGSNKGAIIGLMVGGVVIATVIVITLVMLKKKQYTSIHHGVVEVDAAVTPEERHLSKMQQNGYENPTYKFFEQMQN
Myeloid differentiation primary response protein MyD88 (Homo sapiens), sequence (Q99836 whole entry): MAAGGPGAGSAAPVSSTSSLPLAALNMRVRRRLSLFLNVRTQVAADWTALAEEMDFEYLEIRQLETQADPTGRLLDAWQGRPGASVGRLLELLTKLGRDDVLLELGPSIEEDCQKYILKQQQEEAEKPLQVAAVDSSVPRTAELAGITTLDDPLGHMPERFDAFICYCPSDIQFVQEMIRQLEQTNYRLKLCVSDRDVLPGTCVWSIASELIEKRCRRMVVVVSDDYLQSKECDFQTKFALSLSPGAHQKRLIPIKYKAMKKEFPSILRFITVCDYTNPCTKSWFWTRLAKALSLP

inhibition [1]: 43.3%
inhibition [2]: Dose-dependent effect
Structure (SMILES): O=C1C[C@@H](c2ccccc2)[C@H]([N+](=O)[O-])[C@@H](c2ccc(O)cc2)N1Cc1cccnc1 (racemic)

inhibition [1]: 49.2%
Structure (SMILES): COc1ccc(CN2C(=O)C[C@@H](c3ccccc3)[C@H]([N+](=O)[O-])[C@H]2c2ccc(O)cc2)cc1OC (racemic)

inhibition [1]: 28.7%
Structure (SMILES): COc1ccc(CN2C(=O)C[C@@H](c3ccccc3Cl)[C@H]([N+](=O)[O-])[C@H]2c2ccc(O)cc2)cc1 (racemic)

inhibition [1]: 50%
Structure (SMILES): COc1cccc(CN2C(=O)C[C@@H](c3ccccc3Cl)[C@H]([N+](=O)[O-])[C@H]2c2ccc(O)cc2)c1 (racemic)

inhibition [1]: 41.6%
Structure (SMILES): O=C1C[C@@H](c2ccccc2Cl)[C@H]([N+](=O)[O-])[C@@H](c2ccc(O)cc2)N1Cc1cccnc1 (racemic)

inhibition [1]: 36.3%
Structure (SMILES): COC(=O)c1ccc(CN2C(=O)C[C@@H](c3ccccc3)[C@H]([N+](=O)[O-])[C@H]2c2ccc(O)cc2)cc1 (racemic)

inhibition [1]: 55%
Structure (SMILES): COc1cc(OC)cc([C@@H]2CC(=O)N(Cc3ccccc3)[C@H](c3ccc(O)cc3)[C@H]2[N+](=O)[O-])c1 (racemic)

inhibition [1]: 46.1%
Structure (SMILES): Cc1ccc(CN2C(=O)C[C@@H](c3ccccc3Cl)[C@H]([N+](=O)[O-])[C@H]2c2ccc(O)cc2)cc1 (racemic)

inhibition [3]: Active
IC50 [4]: 80 nM
inhibition [1]: 59.1%
IC50 [6]: 30 nM
IC50 [7]: 210 nM
inhibition [2]: Dose-dependent effect
inhibition [11]: Dose-dependent effect
Structure (SMILES): COc1cc(OC)cc([C@@H]2CC(=O)N(Cc3ccc(OC)c(OC)c3)[C@H](c3ccc(O)cc3)[C@H]2[N+](=O)[O-])c1 (racemic)
Activity [4]: Dose-dependent effect
Activity [5]: Non-toxic
Activity [6]: Dose-dependent effect
Activity [7]: Dose-dependent effect
Activity [8]: Dose-dependent effect
Activity [9]: 82.92%
Activity [10]: Non-toxic
Activity [12]: Non-toxic

inhibition [1]: 42.1%
Structure (SMILES): Cc1ccc(CN2C(=O)C[C@@H](c3ccc(C)cc3)[C@H]([N+](=O)[O-])[C@H]2c2ccc(O)cc2)cc1 (racemic)

IC50 [4]: 90 nM
inhibition [1]: 33.1%
IC50 [6]: 80 nM
IC50 [7]: 3490 nM
Structure (SMILES): COC(=O)c1ccc(CN2C(=O)C[C@@H](c3ccccc3Cl)[C@H]([N+](=O)[O-])[C@H]2c2ccc(O)cc2)cc1 (racemic)
Activity [4]: Dose-dependent effect
Activity [6]: Dose-dependent effect
Activity [7]: Dose-dependent effect

inhibition [1]: 54%
Structure (SMILES): COc1cc(OC)cc([C@@H]2CC(=O)N(Cc3cccnc3)[C@H](c3ccc(O)cc3)[C@H]2[N+](=O)[O-])c1 (racemic)

inhibition [1]: 11.8%
Structure (SMILES): COc1cc([C@@H]2[C@@H]([N+](=O)[O-])[C@H](c3ccccc3Cl)CC(=O)N2Cc2ccccc2)ccc1O (racemic)

inhibition [1]: 43.6%
Structure (SMILES): O=C1C[C@@H](c2ccccc2)[C@H]([N+](=O)[O-])[C@@H](c2ccc(O)cc2)N1Cc1ccccc1 (racemic)

inhibition [1]: 48.9%
Structure (SMILES): COc1cccc(CN2C(=O)C[C@@H](c3ccc(C)cc3)[C@H]([N+](=O)[O-])[C@H]2c2ccc(O)cc2)c1 (racemic)

inhibition [1]: 11.2%
Structure (SMILES): O=C1C[C@@H](c2ccccc2Cl)[C@H]([N+](=O)[O-])[C@@H](c2ccc(O)cc2)N1Cc1ccccc1 (racemic)

inhibition [1]: 51.7%
Structure (SMILES): COc1cccc(CN2C(=O)C[C@@H](c3ccccc3)[C@H]([N+](=O)[O-])[C@H]2c2ccc(O)cc2)c1 (racemic)

inhibition [1]: 6.39%
Structure (SMILES): O=C1C[C@@H](c2ccccc2)[C@H]([N+](=O)[O-])[C@@H](c2ccc(O)cc2)N1Cc1ccc(F)cc1 (racemic)

inhibition [1]: 30.6%
Structure (SMILES): COc1ccc(CN2C(=O)C[C@@H](c3ccc(C)cc3)[C@H]([N+](=O)[O-])[C@H]2c2ccc(O)cc2)cc1 (racemic)

inhibition [1]: 39.9%
Structure (SMILES): Cc1ccc(CN2C(=O)C[C@@H](c3ccccc3)[C@H]([N+](=O)[O-])[C@H]2c2ccc(O)cc2)cc1 (racemic)

IC50 [4]: 20 nM
inhibition [1]: 56.9%
IC50 [6]: 170 nM
IC50 [7]: 850 nM
Structure (SMILES): COc1cccc(CN2C(=O)C[C@@H](c3cc(OC)cc(OC)c3)[C@H]([N+](=O)[O-])[C@H]2c2ccc(O)cc2)c1 (racemic)
Activity [4]: Dose-dependent effect
Activity [6]: Dose-dependent effect
Activity [7]: Dose-dependent effect

inhibition [1]: 46.1%
Structure (SMILES): COc1ccc(CN2C(=O)C[C@@H](c3ccccc3)[C@H]([N+](=O)[O-])[C@H]2c2ccc(O)cc2)cc1 (racemic)

inhibition [1]: 44.1%
Structure (SMILES): Cc1ccc([C@@H]2CC(=O)N(Cc3ccccc3)[C@H](c3ccc(O)cc3)[C@H]2[N+](=O)[O-])cc1 (racemic)
